What was measured:
[1] = target: T1, D(2) dopamine receptor (Homo sapiens, UniProt P14416); assay: In vitro for its ability to displace [3H]- spiperone from cloned human dopamine D2 short receptor expressed in CHO cells; type: cell-based
In short: (§1)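 [3H]Spiperone displacement from cloned human dopamine receptors stably expressed in CHO cells: D2long, D2short, D3 and D4.4 (the D4 line used the D4.4 variant). Ki values were determined.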

[2] = target: T1, D(2) dopamine receptor; assay: In vitro for its ability to displace [3H]- spiperone from cloned human dopamine D2 long receptor expressed in CHO cells; type: cell-based; in short: as §1
[3] = target: D(1A) dopamine receptor (Bos taurus, UniProt Q95136); assay: In vitro for its ability to displace [3H]- SCH 23390 from Dopamine receptor D1 in bovine striatal membrane […]; type: cell-based, Striatum
In short: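 D1 affinity was measured with bovine striatal membrane preparations and the D1-selective antagonist [3H]SCH 23390 as radioligand. Ki values were determined.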

[4] = target: T2, D(4) dopamine receptor (Homo sapiens, UniProt P21917); assay: In vitro for its ability to displace [3H]- spiperone from cloned human Dopamine receptor D4 expressed in CHO cells; type: cell-based; in short: as §1
T2 sequence (P21917 whole entry): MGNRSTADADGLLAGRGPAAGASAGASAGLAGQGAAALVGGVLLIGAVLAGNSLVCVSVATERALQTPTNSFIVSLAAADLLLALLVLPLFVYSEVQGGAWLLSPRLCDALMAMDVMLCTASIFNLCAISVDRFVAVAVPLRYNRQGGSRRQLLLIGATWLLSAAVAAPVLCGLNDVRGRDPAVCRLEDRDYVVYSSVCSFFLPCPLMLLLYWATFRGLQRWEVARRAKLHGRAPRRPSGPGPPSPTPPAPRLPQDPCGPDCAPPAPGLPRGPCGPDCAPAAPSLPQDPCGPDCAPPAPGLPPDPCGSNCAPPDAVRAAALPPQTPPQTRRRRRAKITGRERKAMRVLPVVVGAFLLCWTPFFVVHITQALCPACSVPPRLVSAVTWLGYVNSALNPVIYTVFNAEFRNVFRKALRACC

[5] = target: D(3) dopamine receptor (Homo sapiens, UniProt P35462); assay: Displacement of [3H]spiperone from human Dopamine receptor D3 expressed in CHO cells; type: cell-based; in short: as §1
[6] = In vitro for its ability to displace [3H]- ketanserin from 5-hydroxytryptamine 2 receptor in porcine brain homogenate; type: tissue-based
In short: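 5-HT2 binding was measured in porcine brain homogenates by displacement of [3H]ketanserine. Ki values were determined.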

[7] = target: T1, D(2) dopamine receptor; assay: In vitro for its ability to displace [3H]- spiperone from cloned human Dopamine receptor D2L expressed in CHO cells; type: cell-based; in short: as §1

Chain of D(3) dopamine receptor (P35462 whole entry): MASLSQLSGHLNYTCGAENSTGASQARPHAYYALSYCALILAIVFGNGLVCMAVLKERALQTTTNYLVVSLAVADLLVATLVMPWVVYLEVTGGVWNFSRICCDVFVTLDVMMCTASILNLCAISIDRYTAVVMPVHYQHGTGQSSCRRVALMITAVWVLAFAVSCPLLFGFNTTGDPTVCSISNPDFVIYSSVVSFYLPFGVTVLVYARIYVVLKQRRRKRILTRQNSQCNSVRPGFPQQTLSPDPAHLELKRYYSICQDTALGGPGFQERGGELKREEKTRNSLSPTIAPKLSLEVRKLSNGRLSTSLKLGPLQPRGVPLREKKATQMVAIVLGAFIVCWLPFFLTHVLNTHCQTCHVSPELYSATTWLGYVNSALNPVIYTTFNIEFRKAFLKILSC
T1 sequence (P14416 whole entry): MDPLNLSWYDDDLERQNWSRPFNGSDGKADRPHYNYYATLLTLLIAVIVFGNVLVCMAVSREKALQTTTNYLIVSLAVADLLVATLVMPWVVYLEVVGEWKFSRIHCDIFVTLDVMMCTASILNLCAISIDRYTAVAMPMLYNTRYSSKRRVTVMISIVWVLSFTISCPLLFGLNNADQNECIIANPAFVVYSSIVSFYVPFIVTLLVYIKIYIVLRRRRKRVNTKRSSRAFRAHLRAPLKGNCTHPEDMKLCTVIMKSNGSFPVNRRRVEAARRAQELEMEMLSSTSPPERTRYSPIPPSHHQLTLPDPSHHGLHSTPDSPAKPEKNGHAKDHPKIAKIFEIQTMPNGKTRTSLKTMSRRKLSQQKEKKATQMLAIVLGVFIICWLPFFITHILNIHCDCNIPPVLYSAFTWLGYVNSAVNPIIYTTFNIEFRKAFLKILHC
Chain of D(1A) dopamine receptor (Q95136 whole entry): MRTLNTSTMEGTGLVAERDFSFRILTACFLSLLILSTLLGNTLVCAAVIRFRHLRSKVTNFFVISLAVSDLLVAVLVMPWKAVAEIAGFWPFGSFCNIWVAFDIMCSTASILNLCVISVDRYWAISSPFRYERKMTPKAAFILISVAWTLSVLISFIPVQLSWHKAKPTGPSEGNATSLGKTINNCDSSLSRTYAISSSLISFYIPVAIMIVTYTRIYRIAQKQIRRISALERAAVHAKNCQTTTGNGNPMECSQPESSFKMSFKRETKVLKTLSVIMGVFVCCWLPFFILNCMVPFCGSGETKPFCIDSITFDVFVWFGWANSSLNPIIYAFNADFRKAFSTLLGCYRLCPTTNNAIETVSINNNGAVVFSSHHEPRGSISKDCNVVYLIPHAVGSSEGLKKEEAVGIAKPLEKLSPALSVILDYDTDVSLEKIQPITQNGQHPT

| Ki [1] | Ki [2] | Ki [3] | Ki [4] | Ki [5] | Ki [6] | Ki [7] | Structure (SMILES) | Ki ([5]; cho) |
| --- | --- | --- | --- | --- | --- | --- | --- | --- |
| 2400 nM | 3700 nM | 3500 nM | 290 nM | 2500 nM |  |  | COc1ccc(Br)cc1C1=N[C@@H](CN2CCN(c3ccccc3)CC2)[C@@H](C)O1 (stereo in doubt; 4d) |  |
| 330 nM | 690 nM | 4000 nM | 410 nM | 690 nM |  |  | c1ccc(C2=N[C@@H](CN3CCN(c4ccccc4)CC3)CO2)cc1 (stereo in doubt) |  |
| 18000 nM | 21000 nM | 480 nM | 3300 nM | 10000 nM |  |  | COc1ccc(Br)cc1C1=N[C@@H](CN2CCN(c3ccccc3)CC2)[C@@H](C)O1 (stereo in doubt) |  |
| 900 nM | 2200 nM | 9000 nM | 1600 nM | 5200 nM |  |  | COc1ccc(Br)cc1C1=N[C@@H](CN2CCN(c3ccccc3)CC2)CO1 (stereo in doubt; 4c) |  |
| 1900 nM | 3200 nM | 20000 nM | 700 nM | 2700 nM |  |  | C[C@@H]1OC(c2ccccc2)=N[C@H]1CN1CCN(c2ccccc2)CC1 (stereo in doubt; 4b) |  |
| 320 nM | 820 nM | 2000 nM | 440 nM | 710 nM |  |  | C[C@@H]1OC(c2ccccc2)=N[C@H]1CN1CCN(c2ccccc2)CC1 (stereo in doubt) |  |
| 11000 nM |  | 12000 nM |  | 7100 nM | 870 nM | 10000 nM | c1ccc(C2=NC[C@H](CN3CCN(c4ccccc4)CC3)N2)cc1 (stereo in doubt; 4e) |  |
| 110 nM | 400 nM | 2000 nM | 390 nM | 1000 nM |  |  | COc1ccc(Br)cc1C1=N[C@@H](CN2CCN(c3ccccc3)CC2)CO1 (stereo in doubt) |  |
| 1100 nM | 1700 nM | 9700 nM | 340 nM | 3300 nM |  |  | c1ccc(C2=N[C@@H](CN3CCN(c4ccccc4)CC3)CO2)cc1 (stereo in doubt; 4a) |  |
| 10000 nM | 14000 nM |  |  | 9000 nM |  |  | c1ccc(C2=NC[C@H](CN3CCN(c4ccccc4)CC3)N2)cc1 (stereo in doubt) |  |

| Structure (SMILES) | Ki [1] | Ki [2] | Ki [3] | Ki [4] | Ki [5] | Ki [6] | Ki [7] | Ki ([5]; cho) |
| --- | --- | --- | --- | --- | --- | --- | --- | --- |
| c1ccc(C2=N[C@@H](CN3CCN(c4ccccc4)CC3)CS2)cc1 (stereo in doubt) | 720 nM | 1100 nM | 4500 nM | 1200 nM | 1200 nM |  |  |  |
| c1ccc(C2=N[C@@H](CN3CCN(c4ccccc4)CC3)CS2)cc1 (stereo in doubt; 4f) | 1100 nM | 1500 nM | 16000 nM | 1800 nM |  |  |  | 1200 nM |
